The source made the active and inactive calls. No cut-off for these calls is given here.
How the values were obtained:
Assay type in all cases: nucleic-acid assay
Settings in all cases: Bos taurus
DNA [1] = assay: Binding affinity to calf thymus DNA at 1:0.67 to 1:2 DNA:compound ratio by UV-Vis spectrophotometric analysis
Method in brief: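 Absorption spectra of the probe were recorded in aqueous phosphate buffer, pH 7.0, while ct-DNA was added gradually. Shifts in band position and changes in intensity were followed.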

DNA [2] = assay: Binding affinity to calf thymus DNA assessed melting temperature at 1:0.5 compound:DNA ratio by thermal denaturation assay (reference value: 65.83 degC)
DNA [3] = assay: Binding affinity to calf thymus DNA at 30 uM by fluorescence titration method
Method in brief: (§1)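 Fluorescence titration: probe held at 30 μM in aqueous phosphate buffer, pH 7.0, at room temperature, with increasing concentrations of ct-DNA added. Emission spectra were recorded at each step.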

DNA [4] = assay: Displacement of ethidium bromide from calf thymus DNA at 3.5 to 75 uM by fluorescence spectrophotometric analysis
DNA [5] = assay: Binding affinity to calf thymus DNA assessed melting temperature at 2:1 compound:DNA ratio by thermal denaturation assay (reference value: 65.83 degC)
DNA [6] = assay: Binding affinity to calf thymus DNA assessed melting temperature at 1:1.5 compound:DNA ratio by thermal denaturation assay (reference value: 65.83 degC)
DNA [7] = assay: Binding affinity to calf thymus DNA assessed melting temperature at 1:1 compound:DNA ratio by thermal denaturation assay (reference value: 65.83 degC)
DNA [8] = assay: Binding affinity to calf thymus DNA at 30 uM by in presence of increasing concentration of DNA by Benesi-Hildebrand plot analysis
DNA [9] = assay: Binding affinity to calf thymus DNA at 1:1 compound:DNA ratio by fluorescence titration method; method in brief: as §1

Activity (DNA [1])	Tm (DNA [2]) [°C]	Activity (DNA [3])	Activity (DNA [4])	Tm (DNA [5]) [°C]	Tm (DNA [6]) [°C]	Tm (DNA [7]) [°C]	K (DNA [8]) [×10⁴ /M]	Activity (DNA [9])	Compound
inactive	65.6	Active	inactive	63.2	64.3	64.9	3.98		C#CCN1C(=O)c2cccc3c(C#Cc4ccc(C#N)cc4)ccc(c23)C1=O
inactive			inactive					Active	C#CCN1C(=O)c2cccc3c(C#Cc4ccc(N(C)C)cc4)ccc(c23)C1=O

Reference: ChEMBL document CHEMBL2311475, “Highly solvatochromic fluorescent naphthalimides: design, synthesis, photophysical properties and fluorescence switch-on sensing of ct-DNA” (Bioorg Med Chem Lett, 2013)
